{"source": "ChEMBL document CHEMBL5678798", "about": "(Clin Cancer Res, 2009)", "key": {"[1]": {"experiment": "In vivo inhibition of IGF1R in mouse NIH-3T3/LISN cells implanted in IGF1-stimulated nu/nu CD-1 mouse assessed as reduction in IGF1R phosphorylation at 10 mg/kg, po pretreated for 4 hrs followed by IGF1 stimulation and measured after 10 min by […] relative to control", "type": "functional", "settings": "4.167 h, time 250 min", "in_short": "(§1)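 Female nu/nu CD-1 mice, three per group, bearing ~500 mm3 tumors, given one oral dose of compound or vehicle. At 4 h, 10 µg hIGF-I i.v. via tail vein; saline controls. Tumor and blood taken 10 min later. Tumor lysates in RIPA captured on anti-IGF-IR plates and probed with europium anti-phosphotyrosine. Phospho/total IGF-IR expressed as % of ligand-stimulated control. Blood levels by LC-MS/MS.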"}, "[2]": {"experiment": "Inhibition of C-terminal His6-tagged human full length CDK2/N-terminal GST-tagged human full length cyclinA expressed in baculovirus infected Sf21 cells at 0.3 uM by filter binding assay relative to control", "settings": "condition cancer", "in_short": "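Run in an outsourced profiling panel of 233 kinases. Each kinase was tested with radiometric filter-binding activity assays at a single inhibitor concentration of 0.3 µmol/L. Inhibitor stock was 10 mmol/L in DMSO. Inhibition is reported as percent relative to control.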"}, "[3]": {"molecular_target": "Serine/threonine-protein kinase B-raf (Homo sapiens, UniProt P15056, V600E)", "sequence (P15056 2-766 V600E limits assumed)": "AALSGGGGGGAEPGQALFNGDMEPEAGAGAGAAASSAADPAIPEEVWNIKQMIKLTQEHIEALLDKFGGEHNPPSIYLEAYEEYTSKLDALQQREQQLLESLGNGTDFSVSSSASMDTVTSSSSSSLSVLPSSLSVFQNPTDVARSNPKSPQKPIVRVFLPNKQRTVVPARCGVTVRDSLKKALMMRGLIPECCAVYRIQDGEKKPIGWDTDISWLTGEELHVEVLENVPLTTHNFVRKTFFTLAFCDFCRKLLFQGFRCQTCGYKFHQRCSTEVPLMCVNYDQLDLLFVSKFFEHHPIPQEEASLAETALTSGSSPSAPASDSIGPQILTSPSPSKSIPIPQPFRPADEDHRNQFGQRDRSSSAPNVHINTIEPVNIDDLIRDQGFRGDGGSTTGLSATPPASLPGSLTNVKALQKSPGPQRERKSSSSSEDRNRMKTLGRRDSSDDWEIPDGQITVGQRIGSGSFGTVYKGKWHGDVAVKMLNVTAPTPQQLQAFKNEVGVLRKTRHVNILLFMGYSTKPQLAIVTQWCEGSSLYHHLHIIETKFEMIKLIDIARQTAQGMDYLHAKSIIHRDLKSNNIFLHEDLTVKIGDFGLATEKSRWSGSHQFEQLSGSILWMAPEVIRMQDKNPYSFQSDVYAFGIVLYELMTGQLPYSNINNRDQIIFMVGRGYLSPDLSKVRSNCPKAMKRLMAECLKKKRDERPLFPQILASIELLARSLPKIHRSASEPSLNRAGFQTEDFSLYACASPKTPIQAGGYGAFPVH", "experiment": "Inhibition of B-Raf V600E mutant (unknown origin)"}, "[4]": {"test_system": "MCF7", "experiment": "Induction of cell cycle arrest in human MCF7 cells assessed as decrease in cells accumulation at G2/M phase at 0.03 to 10 uM incubated for 24 to 48 hrs by propidium iodide staining based flow cytometric analysis", "type": "functional", "settings": "dose 0.03-10 µM, time lower 24.0 hrs, time upper […]", "in_short": "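COLO 205, MCF-7 or NCI-H929 cells seeded in 96-well plates overnight at 37°C, then exposed to DMSO or increasing compound concentrations for 24 or 48 h. Fixed and stained with propidium iodide (Vindelov method), then analysed by flow cytometry for sub-G1, G1, S and G2-M fractions. Experiment repeated twice.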"}, "[5]": {"molecular_target": "Insulin receptor (Mus musculus) (UniProt P15208)", "sequence (P15208 28-748 limits assumed)": "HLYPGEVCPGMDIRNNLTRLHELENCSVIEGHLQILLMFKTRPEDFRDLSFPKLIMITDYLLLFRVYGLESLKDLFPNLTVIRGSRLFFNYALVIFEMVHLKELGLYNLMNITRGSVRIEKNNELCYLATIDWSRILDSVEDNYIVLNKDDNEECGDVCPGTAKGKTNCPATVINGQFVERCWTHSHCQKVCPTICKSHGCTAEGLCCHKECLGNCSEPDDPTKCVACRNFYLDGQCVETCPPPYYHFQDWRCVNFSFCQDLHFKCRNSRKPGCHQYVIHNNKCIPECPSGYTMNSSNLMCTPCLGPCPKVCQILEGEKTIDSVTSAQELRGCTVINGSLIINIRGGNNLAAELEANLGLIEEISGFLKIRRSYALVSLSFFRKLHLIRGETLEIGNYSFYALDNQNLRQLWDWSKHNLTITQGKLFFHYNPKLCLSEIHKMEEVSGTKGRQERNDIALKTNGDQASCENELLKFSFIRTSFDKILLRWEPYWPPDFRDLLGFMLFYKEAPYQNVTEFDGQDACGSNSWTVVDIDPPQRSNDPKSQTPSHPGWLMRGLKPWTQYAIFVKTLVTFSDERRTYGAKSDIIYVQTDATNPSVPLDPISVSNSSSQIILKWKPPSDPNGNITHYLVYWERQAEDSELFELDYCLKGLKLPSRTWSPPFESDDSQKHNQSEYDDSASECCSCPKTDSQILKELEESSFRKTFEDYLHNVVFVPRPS", "sequence (P15208 753-1372 limits assumed)": "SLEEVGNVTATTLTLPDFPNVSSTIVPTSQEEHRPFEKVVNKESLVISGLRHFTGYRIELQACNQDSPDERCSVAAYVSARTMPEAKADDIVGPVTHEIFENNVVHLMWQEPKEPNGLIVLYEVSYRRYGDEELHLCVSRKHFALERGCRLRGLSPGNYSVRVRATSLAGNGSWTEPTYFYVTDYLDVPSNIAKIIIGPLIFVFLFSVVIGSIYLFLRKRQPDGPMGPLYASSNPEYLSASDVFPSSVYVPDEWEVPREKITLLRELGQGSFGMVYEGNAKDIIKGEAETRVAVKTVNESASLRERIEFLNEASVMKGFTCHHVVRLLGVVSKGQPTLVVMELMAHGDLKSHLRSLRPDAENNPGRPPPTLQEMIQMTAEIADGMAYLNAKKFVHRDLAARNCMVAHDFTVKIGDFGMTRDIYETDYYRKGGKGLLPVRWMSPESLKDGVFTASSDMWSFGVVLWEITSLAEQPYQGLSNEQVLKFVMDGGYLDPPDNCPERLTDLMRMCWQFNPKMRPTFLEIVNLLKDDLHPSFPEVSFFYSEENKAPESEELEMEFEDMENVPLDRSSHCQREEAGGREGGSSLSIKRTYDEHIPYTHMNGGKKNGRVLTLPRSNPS", "settings": "CD-1, dose 30.0 mg/kg, route po, time 4.0 hrs"}, "[6]": {"molecular_target": "Protein kinase C iota type (Homo sapiens) (UniProt P41743)", "experiment": "Inhibition of N-terminal His6-tagged recombinant full-length human PKCiota expressed in Sf21 cells at 3 uM by filter binding assay relative to control", "in_short": "(§2)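 Outsourced single-concentration screen in a commercial panel of 233 protein kinases, run as radiometric filter-binding activity assays. Test agent was tested at 0.3 or 3 µmol/L, as given in each line, from a 10 mmol/L DMSO stock. Activity is expressed as percent inhibition relative to control.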"}, "[7]": {"molecular_target": "Serine/threonine-protein kinase PLK1 (Homo sapiens) (UniProt P53350)", "experiment": "Inhibition of N-terminal 6His-tagged recombinant human Plk1 expressed in baculovirus infected Sf21 cells at 0.3 uM by filter binding assay relative to control", "in_short": "as §2"}, "[8]": {"experiment": "Toxicity in nu/nu CD-1 mouse xenografted with human HT-29 cells assessed as reduction in body weight at 30 mg/kg, po for 21 days relative to control", "type": "organism-based", "settings": "in vivo, 504 h, time 21 day"}, "[9]": {"molecular_target": "Insulin receptor (Mus musculus) (UniProt P15208)", "settings": "CD-1, dose 30.0 mg/kg, route po, time 2-24 hrs"}, "[10]": {"molecular_target": "Ephrin type-A receptor 4 (Homo sapiens) (UniProt P54764)", "experiment": "Inhibition of N-terminal His6-tagged recombinant human EphA4 (601 to 892 residues) expressed in baculovirus infected Sf21 cells at 3 uM by filter binding assay relative to control"}, "[11]": {"molecular_target": "Focal adhesion kinase 1 (Homo sapiens, UniProt Q05397)", "experiment": "Inhibition of N-terminal 6His-tagged recombinant human FAK (411 to 686 residues) expressed in baculovirus infected Sf21 cells by filter binding assay"}, "[12]": {"experiment": "In vivo inhibition of IGF1R in mouse NIH-3T3/LISN cells implanted in IGF1-stimulated nu/nu CD-1 mouse assessed as reduction in IGF1R phosphorylation at 3 mg/kg, po pretreated for 4 hrs followed by IGF1 stimulation and measured after 10 min by […] relative to control", "type": "functional", "settings": "4.167 h, time 250 min", "in_short": "as §1"}, "[13]": {"molecular_target": "Tyrosine-protein kinase Lck (Homo sapiens, UniProt P06239)", "experiment": "Inhibition of LCK (unknown origin)"}, "[14]": {"test_system": "SK-N-MC", "experiment": "Antiproliferative activity against human SK-N-MC cells assessed as reduction in cell viability after 72 hrs by CellTiter-Glo assay", "type": "functional, cell-based", "in_short": "(§3)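 Cells seeded in 96-well plates, left overnight at 37°C, then exposed to a range of test concentrations for 72 h. Viability read by CellTiter-Glo luminescence; IC50 from four-parameter curve fit. Lines kept at 37°C, 5% CO2, in recommended growth medium.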"}, "[15]": {"molecular_target": "Mitogen-activated protein kinase kinase kinase 9 (Homo sapiens) (UniProt P80192)", "sequence (P80192 whole entry, looked up, the tested form may be a part)": "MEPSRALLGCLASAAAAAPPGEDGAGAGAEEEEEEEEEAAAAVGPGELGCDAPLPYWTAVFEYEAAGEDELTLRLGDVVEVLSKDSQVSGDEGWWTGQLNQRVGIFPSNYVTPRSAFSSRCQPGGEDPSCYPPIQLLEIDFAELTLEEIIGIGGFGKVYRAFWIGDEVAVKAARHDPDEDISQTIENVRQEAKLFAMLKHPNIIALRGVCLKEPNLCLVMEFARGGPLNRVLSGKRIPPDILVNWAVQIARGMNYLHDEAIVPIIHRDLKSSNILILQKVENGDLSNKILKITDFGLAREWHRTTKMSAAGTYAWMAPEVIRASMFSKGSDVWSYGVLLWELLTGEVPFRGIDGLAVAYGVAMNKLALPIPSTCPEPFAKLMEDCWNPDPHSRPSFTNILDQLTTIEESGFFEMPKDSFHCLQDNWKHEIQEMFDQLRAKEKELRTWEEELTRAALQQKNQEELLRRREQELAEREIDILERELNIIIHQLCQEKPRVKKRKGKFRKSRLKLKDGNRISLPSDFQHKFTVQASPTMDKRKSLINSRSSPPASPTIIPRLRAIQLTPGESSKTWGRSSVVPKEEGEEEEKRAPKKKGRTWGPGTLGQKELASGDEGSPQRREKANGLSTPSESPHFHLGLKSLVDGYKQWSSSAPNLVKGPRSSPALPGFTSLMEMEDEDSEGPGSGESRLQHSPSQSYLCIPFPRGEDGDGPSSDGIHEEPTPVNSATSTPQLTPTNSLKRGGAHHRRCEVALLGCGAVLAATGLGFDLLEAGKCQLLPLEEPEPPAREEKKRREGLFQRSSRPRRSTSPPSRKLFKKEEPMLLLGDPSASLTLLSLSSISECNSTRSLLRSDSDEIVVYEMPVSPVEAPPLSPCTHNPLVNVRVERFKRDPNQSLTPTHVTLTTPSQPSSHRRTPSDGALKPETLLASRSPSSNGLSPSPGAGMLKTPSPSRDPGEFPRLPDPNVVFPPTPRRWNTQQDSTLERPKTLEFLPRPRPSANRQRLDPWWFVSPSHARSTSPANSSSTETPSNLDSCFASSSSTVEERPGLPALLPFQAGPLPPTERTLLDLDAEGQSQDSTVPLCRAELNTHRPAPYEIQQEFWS", "experiment": "Inhibition of N-terminal 6His-tagged recombinant human MLK1 (134 to 414 residues) expressed in baculovirus infected Sf21 cells at 0.3 uM by filter binding assay relative to control", "in_short": "as §2"}, "[16]": {"test_system": "L-363", "experiment": "Antiproliferative activity against human L-363 cells assessed as reduction in cell viability after 72 hrs by CellTiter-Glo assay", "type": "functional, cell-based", "settings": "L-363, 72 h", "in_short": "as §3"}, "[17]": {"experiment": "Antiproliferative activity against human TC71 cells assessed as reduction in cell viability after 72 hrs by CellTiter-Glo assay", "type": "functional, cell-based", "settings": "TC-71, 72 h", "in_short": "as §3"}, "[18]": {"molecular_target": "Activated CDC42 kinase 1 (Homo sapiens) (UniProt Q07912)", "sequence (Q07912 whole entry, looked up, the tested form may be a part)": "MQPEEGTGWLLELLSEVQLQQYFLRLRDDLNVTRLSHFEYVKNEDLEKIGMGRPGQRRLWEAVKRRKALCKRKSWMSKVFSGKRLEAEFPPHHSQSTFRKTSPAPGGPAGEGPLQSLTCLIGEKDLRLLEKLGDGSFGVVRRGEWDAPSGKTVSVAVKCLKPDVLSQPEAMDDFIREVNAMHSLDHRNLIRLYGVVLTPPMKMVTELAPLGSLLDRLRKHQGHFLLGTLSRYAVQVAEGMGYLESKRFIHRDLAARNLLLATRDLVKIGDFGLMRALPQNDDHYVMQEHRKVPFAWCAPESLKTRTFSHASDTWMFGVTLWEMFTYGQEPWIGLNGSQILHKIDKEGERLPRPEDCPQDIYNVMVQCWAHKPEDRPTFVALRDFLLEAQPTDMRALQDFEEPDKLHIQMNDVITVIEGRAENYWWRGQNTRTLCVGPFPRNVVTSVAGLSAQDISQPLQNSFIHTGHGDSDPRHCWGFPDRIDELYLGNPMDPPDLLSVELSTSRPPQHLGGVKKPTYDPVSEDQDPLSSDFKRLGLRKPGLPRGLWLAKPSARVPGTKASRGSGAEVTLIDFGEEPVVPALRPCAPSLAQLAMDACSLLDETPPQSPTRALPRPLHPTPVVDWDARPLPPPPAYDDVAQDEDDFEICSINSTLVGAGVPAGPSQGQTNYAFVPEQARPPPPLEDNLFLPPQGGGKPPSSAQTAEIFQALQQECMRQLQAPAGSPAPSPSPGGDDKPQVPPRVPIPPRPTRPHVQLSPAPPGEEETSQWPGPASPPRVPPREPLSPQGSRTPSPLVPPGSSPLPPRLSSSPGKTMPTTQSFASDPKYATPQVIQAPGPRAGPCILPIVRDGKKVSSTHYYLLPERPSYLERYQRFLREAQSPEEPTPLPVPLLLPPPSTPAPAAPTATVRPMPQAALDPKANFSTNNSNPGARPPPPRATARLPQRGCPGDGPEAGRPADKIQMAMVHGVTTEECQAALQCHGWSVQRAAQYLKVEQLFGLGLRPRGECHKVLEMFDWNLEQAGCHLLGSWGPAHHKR", "experiment": "Inhibition of N-terminal GST-tagged recombinant human ACK1 (1 to 389 residues) expressed in baculovirus infected Sf21 cells at 3 uM by filter binding assay relative to control", "in_short": "as §2"}, "[19]": {"molecular_target": "cAMP-dependent protein kinase catalytic subunit PRKX (Homo sapiens) (UniProt P51817)", "experiment": "Inhibition of N-terminal 6His-tagged recombinant full-length human PrKX expressed in baculovirus infected Sf21 cells at 3 uM by filter binding assay relative to control", "in_short": "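KinaseProfiler panel of 233 kinases: radiometric filter-binding activity assays with compound at 0.3 or 3 µmol/L. Read-out is percent inhibition.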"}, "[20]": {"molecular_target": "Casein kinase I isoform gamma-3 (Homo sapiens, UniProt Q9Y6M4)", "experiment": "Inhibition of N-terminal 6His-tagged recombinant human CK1gamma3 (1 to 330 residues) expressed in baculovirus infected Sf21 cells by filter binding assay"}, "[21]": {"test_system": "HeLa", "experiment": "Antiproliferative activity against human HeLa cells assessed as reduction in cell viability after 72 hrs by CellTiter-Glo assay", "type": "functional, cell-based", "in_short": "as §3"}, "[22]": {"molecular_target": "Serine/threonine-protein kinase tousled-like 2 (Homo sapiens) (UniProt Q86UE8)", "sequence (Q86UE8 whole entry, looked up)": "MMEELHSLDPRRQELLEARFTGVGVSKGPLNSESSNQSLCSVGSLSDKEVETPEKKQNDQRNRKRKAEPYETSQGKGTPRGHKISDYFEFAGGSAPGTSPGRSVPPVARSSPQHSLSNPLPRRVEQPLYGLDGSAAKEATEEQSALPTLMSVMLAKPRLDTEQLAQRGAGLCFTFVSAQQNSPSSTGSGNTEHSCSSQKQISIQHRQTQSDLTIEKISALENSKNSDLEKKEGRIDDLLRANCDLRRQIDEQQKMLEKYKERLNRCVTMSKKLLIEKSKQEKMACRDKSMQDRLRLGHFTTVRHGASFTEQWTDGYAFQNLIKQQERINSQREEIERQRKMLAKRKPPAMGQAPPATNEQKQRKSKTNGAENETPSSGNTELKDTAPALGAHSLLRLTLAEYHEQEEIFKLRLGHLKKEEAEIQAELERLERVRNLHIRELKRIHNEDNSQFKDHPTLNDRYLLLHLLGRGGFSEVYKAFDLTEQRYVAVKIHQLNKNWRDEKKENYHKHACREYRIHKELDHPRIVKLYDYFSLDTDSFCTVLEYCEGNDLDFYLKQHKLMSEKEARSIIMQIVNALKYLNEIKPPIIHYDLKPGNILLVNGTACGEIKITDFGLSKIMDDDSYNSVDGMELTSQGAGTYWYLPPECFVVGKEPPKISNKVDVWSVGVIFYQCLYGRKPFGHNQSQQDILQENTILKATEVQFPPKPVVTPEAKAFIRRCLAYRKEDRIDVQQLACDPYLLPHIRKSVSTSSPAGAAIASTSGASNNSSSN", "experiment": "Inhibition of N-terminal 6His-tagged recombinant human TLK2 (388 to end residues) expressed in baculovirus infected Sf21 cells at 3 uM by filter binding assay relative to control", "in_short": "as §2"}}, "note": "Calls of active or inactive are those of the source. The calls are words filed in the database; no cut-off is given here."}
{"smiles": "CCc1cc(Nc2nccc(-c3c(-c4ccc(OC)c(C(=O)Nc5c(F)cccc5F)c4)nc4ccccn34)n2)c(OC)cc1N1CCC(N2CCN(S(C)(=O)=O)CC2)CC1", "values": [{"measurement": "inhibition in vivo at 10 mg/kg", "setting": "[1]", "value": 95, "unit": "%"}, {"measurement": "inhibition at 0.3 µM", "setting": "[2]", "value": 2, "unit": "%"}, {"measurement": "IC50", "setting": "[3]", "value": "> 2000", "unit": "nM"}, {"measurement": "Activity", "setting": "[4]", "value": "Active"}, {"measurement": "inhibition", "setting": "[5]", "value": "inactive"}, {"measurement": "inhibition", "setting": "[6]", "value": 0, "unit": "%"}, {"measurement": "inhibition", "setting": "[7]", "value": -8, "unit": "%"}, {"measurement": "Activity", "setting": "[8]", "value": "Non-Toxic"}, {"measurement": "inhibition", "setting": "[9]", "value": "inactive"}, {"measurement": "inhibition", "setting": "[10]", "value": -10, "unit": "%"}, {"measurement": "IC50", "setting": "[11]", "value": 362, "unit": "nM"}, {"measurement": "inhibition in vivo at 3 mg/kg", "setting": "[12]", "value": 75, "unit": "%"}, {"measurement": "IC50", "setting": "[13]", "value": 8000, "unit": "nM"}, {"measurement": "IC50", "setting": "[14]", "value": 43, "unit": "nM"}, {"measurement": "inhibition", "setting": "[15]", "value": 1, "unit": "%"}, {"measurement": "IC50", "setting": "[16]", "value": 165, "unit": "nM"}, {"measurement": "IC50", "setting": "[17]", "value": 35, "unit": "nM"}, {"measurement": "inhibition", "setting": "[18]", "value": 34, "unit": "%"}, {"measurement": "inhibition", "setting": "[19]", "value": 1, "unit": "%"}, {"measurement": "IC50", "setting": "[20]", "value": "> 10000", "unit": "nM"}, {"measurement": "IC50", "setting": "[21]", "value": "> 20000", "unit": "nM"}, {"measurement": "inhibition", "setting": "[22]", "value": 0, "unit": "%"}]}
